Assays:
MCF-7 cells = test: SRB cytotoxicity assay, MCF-7; type: cell-based, human; conditions: for cytotoxicity at 25 µM: Homo sapiens, MCF7, 48 h, read-out: Average cell death (%) MCF-7
4T1 cells = test: SRB cytotoxicity assay, 4T1; type: cell-based, murine; conditions: Mus musculus, 4T1, 48 h, read-out: Average cell death (%) 4T1
In short: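 Single-dose screen: cells in DMEM/10% FBS at 37 °C, 5% CO2, seeded at 3000 per well, attached 24 h, then exposed to test compound at 25 μM final for 48 h. Fixed in cold 10% TCA, 1 h, 4 °C; stained 0.057% SRB, 30 min, dark, room temperature; rinsed with 1% acetic acid; dye solubilised in Tris base pH 10.5; absorbance 510 nm; percent cell death.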

MDA-MB-231 cells = test: SRB cytotoxicity assay, MDA-MB-231; type: cell-based, human; conditions: for cytotoxicity at 25 µM: Homo sapiens, MDA-MB-231, 48 h, read-out: Average cell death (%) MDA-MB-231

SMILES | cytotoxicity at 25 µM (MDA-MB-231 cells) | other results
Cn1c2ccccc2c2c(C(=O)c3ccccc3)c(-c3ccccc3)n(Cc3ccccc3)c(=O)c21 [9a, 4-Benzoyl-2-benzyl-9-methyl-3-phenyl-2,9-dihydro-1H-pyrido[3,4-b]indol-1-one] | 32.8 ± 3.16% | cytotoxicity at 25 µM (MCF-7 cells): 9.16 ± 2.08%; cytotoxicity at 25 µM (4T1 cells): 47.8 ± 3.32%
COc1ccc(C(=O)c2c(-c3ccccc3)n(Cc3ccccc3)c(=O)c3c2c2ccccc2n3C)cc1 [9b, 2-Benzyl-4-(4-methoxybenzoyl)-9-methyl-3-phenyl-2,9-dihydro-1H-pyrido[3,4-b]indol-1-one] | 20.2 ± 2.16% | cytotoxicity at 25 µM (MCF-7 cells): 18.3 ± 3.05%; cytotoxicity at 25 µM (4T1 cells): 39.8 ± 4.02%
Cn1c2ccccc2c2c(C(=O)c3ccc(C(F)(F)F)cc3)c(-c3ccccc3)n(Cc3ccccc3)c(=O)c21 [9d, 2-Benzyl-9-methyl-3-phenyl-4-(4-(trifluoromethyl)benzoyl)-2,9-dihydro-1H-pyrido[3,4-b]indol-1-one] | 11.3 ± 0.53% | cytotoxicity at 25 µM (MCF-7 cells): 14.2 ± 1.03%; cytotoxicity at 25 µM (4T1 cells): 15.5 ± 2.15%
CCCCn1c(-c2ccccc2)c(C(=O)c2ccccc2)c2c3ccccc3n(C)c2c1=O [11a, 4-Benzoyl-2-butyl-9-methyl-3-phenyl-2,9-dihydro-1H-pyrido[3,4-b]indol-1-one] | 36.6 ± 3.2% | –
CCCCn1c(-c2ccccc2)c(C(=O)c2ccc(OC)cc2)c2c3ccccc3n(C)c2c1=O [11b, 2-Butyl-4-(4-methoxybenzoyl)-9-methyl-3-phenyl-2,9-dihydro-1H-pyrido[3,4-b]indol-1-one] | 30.3 ± 1.2% | –
CCCCn1c(-c2ccccc2)c(C(=O)c2ccc(C)cc2)c2c3ccccc3n(C)c2c1=O [11c, 2-Butyl-9-methyl-4-(4-methylbenzoyl)-3-phenyl-2,9-dihydro-1H-pyrido[3,4-b]indol-1-one] | 31.2 ± 1.6% | –
CCCCn1c(-c2ccccc2)c(C(=O)c2ccc(C(F)(F)F)cc2)c2c3ccccc3n(C)c2c1=O [11d, 2-Butyl-9-methyl-3-phenyl-4-(4-(trifluoromethyl)benzoyl)-2,9-dihydro-1H-pyrido[3,4-b]indol-1-one] | 14.7 ± 2.9% | –
CCCCn1c(-c2ccccc2)c(C(=O)c2ccc(F)cc2)c2c3ccccc3n(C)c2c1=O [11e, 2-Butyl-4-(4-fluorobenzoyl)-9-methyl-3-phenyl-2,9-dihydro-1H-pyrido[3,4-b]indol-1-one] | 31.8 ± 1.8% | –
Cn1c2ccccc2c2c(C(=O)c3ccccc3)c(-c3ccccc3)n(-c3nc4ccccc4s3)c(=O)c21 [12a, 2-(Benzo[d]thiazol-2-yl)-4-benzoyl-9-methyl-3-phenyl-2,9-dihydro-1H-pyrido[3,4-b]indol-1-one] | 26.9 ± 2.6% | –
COc1ccc(C(=O)c2c(-c3ccccc3)n(-c3nc4ccccc4s3)c(=O)c3c2c2ccccc2n3C)cc1 [12b, 2-(Benzo[d]thiazol-2-yl)-4-(4-methoxybenzoyl)-9-methyl-3-phenyl-2,9-dihydro-1H-pyrido[3,4-b]indol-1-one] | 4.08 ± 1.1% | –
Cc1ccc(C(=O)c2c(-c3ccccc3)n(-c3nc4ccccc4s3)c(=O)c3c2c2ccccc2n3C)cc1 [12c, 2-(Benzo[d]thiazol-2-yl)-9-methyl-4-(4-methylbenzoyl)-3-phenyl-2,9-dihydro-1H-pyrido[3,4-b]indol-1-one] | 31.3 ± 4% | –
Cn1c2ccccc2c2c(C(=O)c3ccc(C(F)(F)F)cc3)c(-c3ccccc3)n(-c3nc4ccccc4s3)c(=O)c21 [12d, 2-(Benzo[d]thiazol-2-yl)-9-methyl-3-phenyl-4-(4-(trifluoromethyl)benzoyl)-2,9-dihydro-1H-pyrido[3,4-b]indol-1-one] | 24.5 ± 2.7% | –
Cn1c2ccccc2c2c(C(=O)c3ccc(F)cc3)c(-c3ccccc3)n(-c3nc4ccccc4s3)c(=O)c21 [12e, 2-(Benzo[d]thiazol-2-yl)-4-(4-fluorobenzoyl)-9-methyl-3-phenyl-2,9-dihydro-1H-pyrido[3,4-b]indol-1-one] | 34.9 ± 1.7% | –
N.N.[Cl][Pt][Cl] [Cisplatin, reference compound] | – | Average cell death (%) MCF-7 (MCF-7 cells; at 100 μM, SRB assay): 80 ± 6.2%; Average cell death (%) MDA-MB-231 (MDA-MB-231 cells; at 100 μM, SRB assay): 75 ± 4.3%

— article PMC12461553 (RSC Advances, 2025)
